≈ marks a conversion by molar mass, not a printed value. Blank lines part the entries; values can stand above or below the compound they belong to. Calls of active or inactive are those of the source. The rule behind the calls is not given here.
Experiments:
[1] = Protein binding in rhesus monkey plasma; type: ADME, cell-free, Macaca mulatta; conditions: read-out: PPB (converted)
[2] = target: T1, Oxysterols receptor LXR-alpha (Homo sapiens) (UniProt Q13133); test: (§1) Partial agonist activity at GST-tagged LXRalpha-LBD (unknown origin) by LanthaScreen TR-FRET liver X receptor coactivator assay
T1 sequence (whole entry): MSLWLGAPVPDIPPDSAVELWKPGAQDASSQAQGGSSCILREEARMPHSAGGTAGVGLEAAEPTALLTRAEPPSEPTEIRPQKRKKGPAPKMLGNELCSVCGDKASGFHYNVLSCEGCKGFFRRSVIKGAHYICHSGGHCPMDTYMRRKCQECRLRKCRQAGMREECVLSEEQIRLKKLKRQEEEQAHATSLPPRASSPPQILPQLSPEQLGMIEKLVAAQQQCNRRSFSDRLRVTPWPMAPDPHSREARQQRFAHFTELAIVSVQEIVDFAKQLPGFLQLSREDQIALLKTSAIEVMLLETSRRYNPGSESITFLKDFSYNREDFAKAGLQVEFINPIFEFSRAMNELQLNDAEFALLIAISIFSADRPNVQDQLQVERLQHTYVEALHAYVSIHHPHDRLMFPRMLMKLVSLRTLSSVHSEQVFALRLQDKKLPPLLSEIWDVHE
Procedure, shortened: (§2)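 Cofactor recruitment assay using the ligand binding domains of LXRβ or LXRα. The read-out was EC50 and Emax, with Emax relative to a full agonist control.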

[3] = target: T2, Oxysterols receptor LXR-alpha (Homo sapiens, UniProt Q13133); test: as §1; procedure, shortened: as §2
T2 sequence (Q13133 whole entry): T1 sequence (whole entry)

[4] = target: T1, Oxysterols receptor LXR-alpha (Homo sapiens); test: (§3) Partial agonist activity at LXRalpha (unknown origin) expressed in human HepG2 cells co-expressing ABCA1 promoter measured after 48 hrs by cell-based transactivation assay
Procedure, shortened: (§4)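 Cell-based transactivation assay using endogenous LXRβ or LXRα. The read-out was EC50 and Emax, with Emax expressed relative to a full agonist control set at 100%.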

[5] = target: T2, Oxysterols receptor LXR-alpha; test: as §3; procedure, shortened: as §4
[6] = Apparent permeability of compound in MDCK cells; type: ADME, cell-based, Canis lupus familiaris; conditions: dog
[7] = target: T3, Oxysterols receptor LXR-beta (Homo sapiens, UniProt P55055); test: Agonist activity at GST-tagged LXRbeta-LBD (unknown origin) by LanthaScreen TR-FRET liver X receptor coactivator assay; procedure, shortened: as §2
T3 sequence (P55055 whole entry): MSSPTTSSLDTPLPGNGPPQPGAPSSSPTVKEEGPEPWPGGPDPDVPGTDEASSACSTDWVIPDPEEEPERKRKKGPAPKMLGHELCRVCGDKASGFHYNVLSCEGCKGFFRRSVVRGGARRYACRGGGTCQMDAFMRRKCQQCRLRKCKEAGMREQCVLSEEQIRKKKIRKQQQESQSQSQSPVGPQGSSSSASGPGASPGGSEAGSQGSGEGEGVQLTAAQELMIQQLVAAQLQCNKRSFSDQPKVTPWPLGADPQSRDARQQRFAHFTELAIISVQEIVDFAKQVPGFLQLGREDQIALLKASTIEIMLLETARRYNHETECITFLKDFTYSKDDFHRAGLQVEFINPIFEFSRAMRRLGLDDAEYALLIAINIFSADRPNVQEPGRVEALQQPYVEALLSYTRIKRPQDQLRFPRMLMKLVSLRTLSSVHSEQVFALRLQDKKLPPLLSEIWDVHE

[8] = Solubility of the compound at pH 2; type: physicochemical; conditions: buffer
[9] = tested on: P-gp; test: Efflux ratio in MDCK cells expressing rat P-gp assessed as ratio of permeability across basolateral to apical side over apical to basolateral side; type: ADME, cell-based, Canis lupus familiaris; conditions: dog, MDCK-MDR1
[10] = tested on: P-gp; test: Efflux ratio in MDCK cells expressing human P-gp assessed as ratio of permeability across basolateral to apical side over apical to basolateral side; type: ADME, cell-based, Canis lupus familiaris; conditions: dog, MDCK-MDR1
[11] = Ratio of drug uptake in brain to plasma in rat; type: ADME, cell-free; conditions: brain and plasma, read-out: BPR
[12] = Clearance in rat; type: ADME, organism-based; conditions: in vivo
[13] = Half life of compound in rat; type: ADME, organism-based; conditions: in vivo
[14] = Volume of distribution at steady state in rat; type: ADME, organism-based; conditions: in vivo, read-out: Vdss
[15] = Oral bioavailability in rat; type: ADME, organism-based; conditions: in vivo
[16] = Protein binding in rat plasma; type: ADME, cell-free; conditions: read-out: PPB (converted)
[17] = Clearance in rhesus monkey; type: ADME, organism-based, Macaca mulatta; conditions: in vivo
[18] = Half life of compound in rhesus monkey; type: ADME, organism-based, Macaca mulatta; conditions: in vivo
[19] = Volume of distribution at steady state in rhesus monkey; type: ADME, organism-based, Macaca mulatta; conditions: in vivo, read-out: Vdss
[20] = Oral bioavailability in rhesus monkey; type: ADME, organism-based, Macaca mulatta; conditions: in vivo
[21] = tested on: Rattus norvegicus; test: Increase in apoE level in CSF of Wistar Han rat at 100 mg/kg, sc dosed for 4 days by western blotting method; type: functional, organism-based
Procedure, shortened: (§5)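 Rats were dosed subcutaneously for 4 days, and apoE and Aβ were then measured in CSF.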

[22] = tested on: Rattus norvegicus; test: Increase in amyloid beta level in CSF of Wistar Han rat at 100 mg/kg, sc dosed for 4 days by western blotting method; type: functional, organism-based; procedure, shortened: as §5
[23] = tested on: Rattus norvegicus; test: Toxicity in Wistar Han rat assessed as change in liver triglyceride level at 100 mg/kg, sc dosed for 4 days […]; type: organism-based; conditions: in vivo, 96 h
[24] = tested on: Rattus norvegicus; test: Toxicity in Wistar Han rat assessed as change in plasma triglyceride level at 100 mg/kg, sc dosed for 4 days […]; type: organism-based; conditions: in vivo, 96 h
[25] = tested on: Mus musculus; test: Activation of LXR in Tg2576 transgenic mouse assessed increase in brain ABCA1 level at 50 mg/kg, sc dosed for 3 weeks by western blotting method; type: functional, organism-based
Procedure, shortened: (§6)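 12-month-old Tg2576 mice were dosed subcutaneously for three weeks. Brain was assayed for ABCA1 protein, soluble apoE and DEA-soluble Aβ, and plasma and liver were assayed for triglycerides. Groups were compared with vehicle by ANOVA.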

[26] = tested on: Mus musculus; test: Activation of LXR in Tg2576 transgenic mouse assessed increase in soluble apoE level in brain at 50 mg/kg, sc dosed for 3 weeks; type: functional, organism-based; procedure, shortened: as §6
[27] = tested on: Mus musculus; test: Activation of LXR in Tg2576 transgenic mouse assessed decrease in DEA-soluble amyloid-beta level in brain at 50 mg/kg, sc dosed for 3 weeks; type: functional; conditions: 504 h; procedure, shortened: as §6
[28] = tested on: Mus musculus; test: Toxicity in Tg2576 transgenic mouse assessed as change in plasma triglyceride level at 50 mg/kg, sc dosed for 3 weeks; type: organism-based; conditions: in vivo, 504 h; procedure, shortened: as §6
[29] = tested on: Mus musculus; test: Toxicity in Tg2576 transgenic mouse assessed as change in liver triglyceride level at 50 mg/kg, sc dosed for 3 weeks; type: organism-based; conditions: in vivo, 504 h; procedure, shortened: as §6
[30] = tested on: Mus musculus; test: Reversal of hyperlocomotary behavior in Tg2576 transgenic mouse at 50 mg/kg, sc dosed for 16 days by open field test; type: functional, organism-based
Procedure, shortened: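 Mice from the three-week subcutaneous study were tested in the open field for locomotor activity after 16 days of dosing. Wild-type mice were included for comparison.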

[31] = tested on: Mus musculus; test: Toxicity in wild-type mouse assessed as effect on locomotary behavior at 50 mg/kg, sc dosed for 16 days mins by open field test; type: organism-based; conditions: in vivo, 384 h
Procedure, shortened: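 Wild-type mice were part of a three-week subcutaneous dosing study that also included Tg2576 transgenic mice. Locomotor activity was scored in an open-field arena after 16 days of dosing.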

[32] = tested on: Mus musculus; test: Reversal of hyperlocomotary behavior in Tg2576 transgenic mouse at 50 mg/kg, sc administered as single dose 4 hrs before test by open field test; type: functional, organism-based
Procedure, shortened: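 A single subcutaneous dose was given 4 h before the open-field locomotor test.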

[33] = tested on: Rhesus monkey; test: Increase in LDL cholesterol level in rhesus monkey at 10 to 20 mg/kg, po qd for 2 weeks; type: ADME, organism-based, Macaca mulatta; conditions: in vivo, 336 h
Procedure, shortened: (§7)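 Rhesus monkeys were dosed orally once daily for 2 weeks. LDL and HDL cholesterol were measured in serum at trough after the last dose and compared with baseline serum samples taken before dosing.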

[34] = tested on: Rhesus monkey; test: Increase in apoE level in CSF of rhesus monkey at 10 and 20 mg/kg, po administered for 2 weeks by apoE ELISA relative to control; type: functional, Macaca mulatta
Procedure, shortened: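 Rhesus monkeys were dosed orally once daily for 2 weeks after randomisation on baseline lipids, liver enzymes and liver fat. CSF was taken by lumbar puncture at baseline and at trough after the last dose, and apoE was measured against baseline.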

[35] = Cmax in rhesus monkey at 20 mg/kg, po administered for 2 weeks; type: ADME, organism-based, Macaca mulatta; design: dose 20 mg/kg, route oral; conditions: in vivo
Procedure, shortened: (§8)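 Cmax was estimated across a 2-week once-daily oral dosing study in rhesus monkeys.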

[36] = Cmax in rhesus monkey at 10 mg/kg, po administered for 2 weeks; type: ADME, organism-based, Macaca mulatta; design: dose 10 mg/kg, route oral; conditions: in vivo; procedure, shortened: as §8
[37] = tested on: Rhesus monkey; test: Increase in amyloid beta40 in CSF of rhesus monkey at 20 mg/kg, po administered for 2 weeks; type: functional, Macaca mulatta
[38] = tested on: Rhesus monkey; test: Increase in hepatic fat content in rhesus monkey at 10 and 20 mg/kg, po qd for 2 weeks by magnetic resonance spectroscopic imaging method relative to vehicle control; type: ADME, organism-based, Macaca mulatta; conditions: in vivo, 336 h
[39] = tested on: Rhesus monkey; test: Increase in lipid level in serum of rhesus monkey at 10 to 20 mg/kg, po qd for 2 weeks; type: ADME, organism-based, Macaca mulatta; conditions: in vivo, 336 h
[40] = tested on: Rhesus monkey; test: Increase in lipid level in liver of rhesus monkey at 10 to 20 mg/kg, po qd for 2 weeks; type: ADME, organism-based, Macaca mulatta; conditions: in vivo, 336 h
[41] = tested on: Rhesus monkey; test: Upregulation of CETP in rhesus monkey at 20 mg/kg, po qd for 2 weeks relative to control; type: ADME, organism-based; conditions: Macaca mulatta, 336 h, read-out: FC
[42] = tested on: Rhesus monkey; test: Decrease in ratio of HDL to LDL level in rhesus monkey plasma at 10 to 20 mg/kg, po qd for 2 weeks; type: ADME, organism-based, Macaca mulatta; conditions: in vivo, 336 h; procedure, shortened: as §7
[43] = target: T4, Oxysterols receptor LXR-beta (Homo sapiens) (UniProt P55055); test: Agonist activity at GST-tagged LXRbeta-LBD (unknown origin) by LanthaScreen TR-FRET liver X receptor coactivator assay relative to T1317; procedure, shortened: as §2
T4 sequence (whole entry): T3 sequence (P55055 whole entry)

[44] = target: T1, Oxysterols receptor LXR-alpha (Homo sapiens); test: Agonist activity at GST-tagged LXRalpha-LBD (unknown origin) by LanthaScreen TR-FRET liver X receptor coactivator assay T1317; procedure, shortened: as §2
[45] = tested on: Rhesus monkey; test: Increase in amyloid beta42 in CSF of rhesus monkey at 20 mg/kg, po administered for 2 weeks; type: functional, Macaca mulatta
[46] = target: T2, Oxysterols receptor LXR-alpha; test: Agonist activity at GST-tagged LXRalpha-LBD (unknown origin) by LanthaScreen TR-FRET liver X receptor coactivator assay; procedure, shortened: as §2
[47] = target: T4, Oxysterols receptor LXR-beta (Homo sapiens); test: (§9) Agonist activity at LXRbeta (unknown origin) expressed in human H4 cells co-expressing ABCA1 promoter measured after 48 hrs by cell-based transactivation assay
[48] = target: T3, Oxysterols receptor LXR-beta; test: as §9
[49] = target: T1, Oxysterols receptor LXR-alpha (Homo sapiens); test: (§10) Agonist activity at LXRalpha (unknown origin) expressed in human HepG2 cells co-expressing ABCA1 promoter measured after 48 hrs by cell-based transactivation assay
[50] = target: T2, Oxysterols receptor LXR-alpha; test: as §10

fraction unbound [1]: 0.007
Emax [2]: 49%
EC50 [3]: 1.9 µM
Emax [4]: 31%
EC50 [5]: 0.83 µM
Papp [6]: 24 ×10⁻⁶ cm/s
EC50 [7]: 0.03 µM
solubility [8]: 205 µM (≈ 106 µg/mL)
efflux ratio [9]: 0.8
efflux ratio [10]: 0.6
Kp [11]: 0.62
clearance [12]: 87 mL/min/kg
half-life [13]: 2.9 h
Vd [14]: 8.8 L/kg
bioavailability [15]: 71%
fraction unbound [16]: 0.018
clearance [17]: 18 mL/min/kg
half-life [18]: 2 h
Vd [19]: 2.7 L/kg
bioavailability [20]: 77%
Cmax [35]: 18 µM
Cmax [36]: 1 µM
Emax [43]: 103%
Emax [44]: 49%
SMILES: CC(C)[C@@](O)(C(=O)N1CCC(C2CCN(c3ccc(C(=O)N(C)C)c(Cl)c3)CC2)CC1)C(F)(F)F
Activity [21]: Active
Activity [22]: Active
Activity [23]: Non-toxic
Activity [24]: Non-toxic
Activity [25]: Active
Activity [26]: Active
inhibition in vivo at 50 mg/kg [27]: 28%
Activity [28]: Non-toxic
Activity [29]: Non-toxic
Activity [30]: Active
Activity [31]: Non-toxic
Activity [32]: inactive
Activity [33]: Toxic
fold change (FC) [34]: 3
Activity [37]: 25%
Activity [38]: Non-toxic
Activity [39]: Non-toxic
Activity [40]: Non-toxic
fold induction at 20 mg/kg [41]: 2.8
Activity [42]: Toxic
Activity [45]: 25%

EC50 [46]: 0.041 µM
EC50 [7]: 0.008 µM
Emax [47]: 64%
EC50 [48]: 0.007 µM
Emax [49]: 66%
EC50 [50]: 0.045 µM
solubility [8]: 3 µM (≈ 1.72 µg/mL)
Emax [43]: 67%
Emax [44]: 62%
SMILES: CN(C)C(=O)c1ccc(-c2cnc(N3CCN(C(=O)[C@](O)(c4ccccc4)C(F)(F)F)CC3)c(C#N)c2)cc1Cl
